Data on 27 molecules can be found in ChEMBL document CHEMBL1137460, “Fluorinated pyrazole acids are agonists of the high affinity niacin receptor GPR109a” (Bioorg Med Chem Lett, 2007).

The source made the active and inactive calls. No cut-off for these calls is given here.

Assay [1] addresses T1, Hydroxycarboxylic acid receptor 3 (Homo sapiens, UniProt P49019). The assay can be described thus: Agonist activity at human GPR109b expressed in human adipocytes assessed as decrease in intracellular cAMP level by HTRF assay. The format is functional, cell-based. The procedure, abridged: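 Whole-cell cAMP Dynamic2 HTRF assay at GPR109b. Results are given as pEC50, the negative log of molar EC50, with log SD errors and n in parentheses. Compounds with no response are marked not active. Efficacy is judged relative to niacin.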

Assay [2] has as its target T1, Hydroxycarboxylic acid receptor 3. The assay can be described thus: Agonist activity at human GPR109b […] assessed as decrease in intracellular cAMP level upto 50 uM by HTRF assay. The format is functional, cell-based.
The subject of a further assay is Mus musculus. Nature of the assay: Effect on cutaneous flushing response in C57BL/6 mouse at 100 mg/kg. More on the design: dose 100 mg/kg. The format is functional, organism-based. A digest of the protocol: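 Male C57 Bl/6 mice given 100 mg/kg. Cutaneous vasodilation is measured as a surrogate for flushing.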
Assay [3] relates to Rattus norvegicus. Nature of the assay: Reduction in 4-fluoro-5-methyl-pyrazole-3-carboxylic acid-induced plasma free fatty acid level in fasted male Sprague-Dawley rat at 1 mg/kg. The format is functional, organism-based. More on the design: dose 1 mg/kg. A digest of the protocol:
(§1)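 Fasted male Sprague–Dawley rats dosed orally at 0.1, 1 or 10 mg/kg. Plasma free fatty acid levels are followed over time, with 10 mg/kg oral niacin as the comparator.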

Assay [4] deals with Rattus norvegicus. The assay can be described thus: Reduction in 4-fluoro-5-methyl-pyrazole-3-carboxylic acid-induced plasma free fatty acid level in fasted male Sprague-Dawley rat at 10 mg/kg. The format is functional, organism-based. Details: dose 10 mg/kg. A digest of the protocol: as §1

T1 sequence (P49019 whole entry): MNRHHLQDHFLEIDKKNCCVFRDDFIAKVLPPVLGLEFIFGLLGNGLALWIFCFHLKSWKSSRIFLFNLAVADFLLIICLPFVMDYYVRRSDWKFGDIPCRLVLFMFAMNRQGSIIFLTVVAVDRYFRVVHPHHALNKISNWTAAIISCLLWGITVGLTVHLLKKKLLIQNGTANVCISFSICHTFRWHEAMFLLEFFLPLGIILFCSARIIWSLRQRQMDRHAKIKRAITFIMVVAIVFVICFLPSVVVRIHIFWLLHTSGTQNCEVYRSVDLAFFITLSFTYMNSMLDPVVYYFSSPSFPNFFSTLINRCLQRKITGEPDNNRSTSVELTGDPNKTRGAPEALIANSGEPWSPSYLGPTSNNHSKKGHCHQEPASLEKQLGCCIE

Take `CC(C)c1cc(C(=O)O)n[nH]1`: the EC50 in assay [1] (read-out: Log EC50 (converted)) was 41.7 µM.

Take `Fc1c(-c2nnn[nH]2)n[nH]c1C1CC1`: the result in assay [1] and in assay [2] was inactive. On to `O=C(O)c1cccnc1` [NIACIN], for which the EC50 in assay [1] (read-out: Log EC50 (converted)) was 75.9 µM. `CCc1cc(C(=O)O)[nH]n1`: the result in assay [1] and in assay [2] was inactive. With `Cc1[nH]nc(C(=O)O)c1Cl`, the result in assay [1] and in assay [2] was inactive. On to `CCc1[nH]nc(-c2nnn[nH]2)c1F`, for which the half-maximal effective concentration (EC50) in assay [1] (read-out: Log EC50 (converted)) is 12.3 µM. For the molecule `c1c(-c2nnn[nH]2)n[nH]c1C1CC1`, the EC50 in assay [1] (read-out: EC50) was 3.6 µM; in assay [1] (read-out: Log EC50 (converted)), 3.24 µM. On to `CCc1[nH]nc(C(=O)O)c1C`, for which the outcome in assay [1] and in assay [2] was inactive.

Turning to `CCCCc1[nH]nc(C(=O)O)c1Br`, the result in assay [1] and in assay [2] was inactive. `CCCCc1[nH]nc(-c2nnn[nH]2)c1F`: the result in assay [1] and in assay [2] was inactive.

Consider `CCCCCc1cc(C(=O)O)[nH]n1`, for which the EC50 in assay [1] (read-out: Log EC50 (converted)) is 18.6 µM. Regarding `O=C(O)c1cc(C2CC2)n[nH]1`, the result in assay [1] and in assay [2] was inactive.

Take `Cc1cc(-c2nnn[nH]2)n[nH]1`: the outcome in assay [2] was inactive.

`Cc1cc(C(=O)O)n[nH]1`: the outcome in assay [1] and in assay [2] was inactive. As for `CCCCc1[nH]nc(C(=O)O)c1F`, the result in assay [1] and in assay [2] was inactive. Regarding `c1cc(-c2nnn[nH]2)n[nH]1`, the outcome in assay [2] was inactive. Consider `CCCc1cc(C(=O)O)n[nH]1`, for which the outcome in assay [1] and in assay [2] was inactive. For `CCCCc1cc(-c2nnn[nH]2)n[nH]1`, the EC50 in assay [1] (read-out: Log EC50 (converted)) was 7.59 µM. `CCCCc1cc(C(=O)O)n[nH]1`: the EC50 in assay [1] (read-out: Log EC50 (converted)) was 11.7 µM. Regarding `O=C(O)c1n[nH]c(C2CC2)c1F`, the outcome in assay [1] and in assay [2] was inactive. In the case of `Cc1[nH]nc(-c2nnn[nH]2)c1F`, the result in assay [1] and in assay [2] was inactive.

Take `CCCc1cc(-c2nnn[nH]2)n[nH]1`: the results for the EC50 in assay [1] (read-out: EC50) and in assay [1] (read-out: Log EC50 (converted)) were 860 µM and 0.724 µM, respectively. As to `CC(C)c1cc(-c2nnn[nH]2)n[nH]1`, in assay [2], the outcome was inactive. On to `O=C(O)c1cc[nH]n1`, for which the result in assay [1] and in assay [2] was inactive.

Turning to `Cc1[nH]nc(C(=O)O)c1F`, the result in the assay with Mus musculus, with Rattus norvegicus [3] and with Rattus norvegicus [4] was Active. In addition, the outcome in assay [1] and in assay [2] was inactive. Take `CCc1[nH]nc(C(=O)O)c1F`: the outcome in assay [1] and in assay [2] was inactive.

`O=C(O)c1cc(C2CCC2)n[nH]1`: the outcome in assay [1] and in assay [2] was inactive.
